Reference: ChEMBL document CHEMBL3244368, “[3-(1,4-Cyclohexadienyl)-L-alanine,8-lysine]vasopressin: synthesis and some pharmacological properties” (J Med Chem, 1979)
Positions of bridges follow the written chain, without caps; N, C: chain ends. Residues, ends and D or L forms follow the SMILES beside them.

Assays:
[1] = Stability of the compound in 0.2 M potassium phosphate buffer at pH 7.7 assessed as hydrolysis by measuring Ile/Phe + DiHPe level in presence of pronase; assay type: ADME
Procedure, shortened: (§1)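 Pronase digest in 0.2 M potassium phosphate buffer, pH 7.7, substrate:enzyme 5:1. Half the enzyme added at start and half after 18 h at 37 °C, then incubated 4 h more. Released amino acids quantified by amino acid analysis.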

[2] = Stability of the compound in 0.2 M potassium phosphate buffer at pH 7.7 assessed as hydrolysis by measuring Leu/Lys level in presence of pronase; assay type: ADME; procedure, shortened: as §1
[3] = Stability of the compound in 0.2 M potassium phosphate buffer at pH 7.7 assessed as hydrolysis by measuring Gly level in presence of pronase; assay type: ADME; procedure, shortened: as §1
[4] = Stability of the compound in 0.2 M potassium phosphate buffer at pH 7.7 assessed as hydrolysis by measuring Asn/Gln level in presence of pronase; assay type: ADME; procedure, shortened: as §1
[5] = Stability of the compound in 0.2 M potassium phosphate buffer at pH 7.7 assessed as hydrolysis by measuring Ile/Phe + DiHPe level in presence of pronase and aminopeptidase M; assay type: ADME
Procedure, shortened: (§2)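 Pronase digest in 0.2 M potassium phosphate, pH 7.7, substrate:enzyme 5:1, 37 °C, enzyme split over 18 h + 4 h. Digest acidified, clarified and lyophilized, then treated with aminopeptidase M (0.2 M potassium phosphate, pH 7.7, substrate:enzyme 1:1.5, 3 h, 37 °C). Amino acid analysis.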

[6] = Stability of the compound in 0.2 M potassium phosphate buffer at pH 7.7 assessed as hydrolysis by measuring Leu/Lys level in presence of pronase and aminopeptidase M; assay type: ADME; procedure, shortened: as §2
[7] = Stability of the compound in 0.2 M potassium phosphate buffer at pH 7.7 assessed as hydrolysis by measuring Gly level in presence of pronase and aminopeptidase M; assay type: ADME; procedure, shortened: as §2
[8] = Stability of the compound in 0.2 M potassium phosphate buffer at pH 7.7 assessed as hydrolysis by measuring Asn/Gln level in presence of pronase and aminopeptidase M; assay type: ADME; procedure, shortened: as §2
[9] = Stability of the compound in 0.2 M potassium phosphate buffer at pH 7.7 assessed as hydrolysis by measuring Ile/Phe + DiHPe level in presence of alpha-amylase preparation; assay type: ADME
[10] = Stability of the compound in 0.2 M potassium phosphate buffer at pH 7.7 assessed as hydrolysis by measuring Tyr level in presence of alpha-amylase preparation; assay type: ADME
[11] = Stability of the compound in 0.2 M potassium phosphate buffer at pH 7.7 assessed as hydrolysis by measuring Leu/Lys level in presence of alpha-amylase preparation; assay type: ADME
[12] = Stability of the compound in 0.2 M potassium phosphate buffer at pH 7.7 assessed as hydrolysis by measuring Gly level in presence of alpha-amylase preparation; assay type: ADME
[13] = Stability of the compound in 0.2 M potassium phosphate buffer at pH 7.7 assessed as hydrolysis by measuring Asn/Gln level in presence of alpha-amylase preparation; assay type: ADME
[14] = Stability of the compound in 0.2 M potassium phosphate buffer at pH 7.7 assessed as hydrolysis by measuring Ile/Phe + DiHPe level in presence of alpha-amylase preparation and aminopeptidase M; assay type: ADME
[15] = Stability of the compound in 0.2 M potassium phosphate buffer at pH 7.7 assessed as hydrolysis by measuring Tyr level in presence of alpha-amylase preparation and aminopeptidase M; assay type: ADME
[16] = Stability of the compound in 0.2 M potassium phosphate buffer at pH 7.7 assessed as hydrolysis by measuring Leu/Lys level in presence of alpha-amylase preparation and aminopeptidase M; assay type: ADME
[17] = Stability of the compound in 0.2 M potassium phosphate buffer at pH 7.7 assessed as hydrolysis by measuring Gly level in presence of alpha-amylase preparation and aminopeptidase M; assay type: ADME
[18] = Stability of the compound in 0.2 M potassium phosphate buffer at pH 7.7 assessed as hydrolysis by measuring Asn/Gln level in presence of alpha-amylase preparation and aminopeptidase M; assay type: ADME
[19] = Stability of the compound in […] potassium phosphate buffer at […] assessed as hydrolysis by measuring Ile/Phe + DiHPe level in presence of alpha-amylase preparation and cyclohexadiene; assay type: ADME
Procedure, shortened: (§3)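 Aspergillus oryzae α-amylase preparation, 1 mg per 0.9 µmol peptide, in potassium phosphate buffer pH 7, with 1,4-cyclohexadiene (10 µL) and toluene, under N2, 37 °C, 17 h. Adjusted to pH 2.2 for amino acid analysis. Phe from a control of constituent amino acids plus enzyme subtracted to give Phe in residue 3.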

[20] = Stability of the compound in 0.2 M potassium phosphate buffer at […] assessed as hydrolysis by measuring Tyr level in presence of alpha-amylase preparation and cyclohexadiene; assay type: ADME; procedure, shortened: as §3
[21] = Stability of the compound in […] assessed as hydrolysis by measuring Leu/Lys level in presence of alpha-amylase preparation and cyclohexadiene; assay type: ADME; details: buffer; procedure, shortened: as §3
[22] = Stability of the compound in 0.2 M potassium phosphate buffer at […] assessed as hydrolysis by measuring Gly level in presence of alpha-amylase preparation and cyclohexadiene; assay type: ADME; procedure, shortened: as §3
[23] = Stability of the compound in […] assessed as hydrolysis by measuring Asn/Gln level in presence of alpha-amylase preparation and cyclohexadiene; assay type: ADME; details: buffer; procedure, shortened: as §3
[24] = Stability of the compound in 0.2 M potassium phosphate buffer at pH 7.7 assessed as hydrolysis by measuring Ile/Phe + DiHPe level in presence of papain and aminopeptidase M; assay type: ADME
Procedure, shortened: (§4)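 Papain digest in 0.5 M ammonium acetate, pH 5.3, with 0.15% mercaptoethanol, substrate:enzyme 20:1, 6 h at 37 °C. Acidified, clarified and lyophilized, then aminopeptidase M digest in 0.2 M potassium phosphate, pH 7.7, substrate:enzyme 1:1.5, 3 h at 37 °C. Amino acid analysis.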

[25] = Stability of the compound in 0.2 M potassium phosphate buffer at pH 7.7 assessed as hydrolysis by measuring Tyr level in presence of papain and aminopeptidase M; assay type: ADME; procedure, shortened: as §4
[26] = Stability of the compound in 0.2 M potassium phosphate buffer at pH 7.7 assessed as hydrolysis by measuring Asn/Gln level in presence of papain and aminopeptidase M; assay type: ADME; procedure, shortened: as §4
[27] = Stability of the compound in 0.2 M potassium phosphate buffer at pH 7.7 assessed as hydrolysis by measuring Leu/Lys level in presence of papain and aminopeptidase M; assay type: ADME; procedure, shortened: as §4
[28] = Stability of the compound in 0.2 M potassium phosphate buffer at pH 7.7 assessed as hydrolysis by measuring Gly level in presence of papain and aminopeptidase M; assay type: ADME; procedure, shortened: as §4
[29] = Stability of the compound in phosphate buffer at pH 7.5 in presence of rat kidney homogenates; assay type: ADME, tissue-based; details: tissue homogenate
Procedure, shortened: (§5)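 DiHPhe incubated with rat kidney or liver homogenate in phosphate buffer, pH 7.5, then checked for conversion to Phe.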

[30] = Stability of the compound in phosphate buffer at pH 7.5 in presence of rat liver homogenates; assay type: ADME, tissue-based; details: tissue homogenate; procedure, shortened: as §5
Gallus gallus = species on record: Gallus gallus; assay: Vasodepressor activity in chicken; assay type: functional
Rattus norvegicus [31] = assay: Antidiuretic activity in iv dosed water loaded rat; assay type: functional, Urine
Procedure, shortened: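 Water-loaded rats under ethanol anesthesia, peptide given intravenously. Potency referenced to the USP Posterior Pituitary Reference Standard.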

Rattus norvegicus [32] = species on record: Rattus norvegicus; assay: Vasopressor activity in phenoxybenzamine-treated rat; assay type: functional
Procedure, shortened: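 Phenoxybenzamine-treated rats under urethane anesthesia. Potency referenced to the USP Posterior Pituitary Reference Standard.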

[33] = Oxytocic activity in isolated rat uterus strips in Mg2+-free van Dyke-Hastings solution
[34] = Oxytocic activity in isolated rat uterus strips in Mg2+-free solution

## CC[C@H](C)[C@H](NC(=O)[C@H](Cc1ccc(O)cc1)NC(=O)[C@@H](N)CS(=O)(=O)O)C(=O)N[C@@H](CCC(N)=O)C(=O)N[C@@H](CC(N)=O)C(=O)N[C@@H](CS(=O)(=O)O)C(=O)N1CCC[C@H]1C(=O)N[C@@H](CC(C)C)C(=O)NCC(N)=O
[1]
  Drug degradation: 38 mol%
[2]
  Drug degradation: 46 mol%
[3]
  Drug degradation: 44 mol%
[4]
  Drug degradation: 86 mol%
[5]
  Drug degradation: 65 mol%
[6]
  Drug degradation: 65 mol%
[7]
  Drug degradation: 54 mol%
[8]
  Drug degradation: 124 mol%
[9]
  Drug degradation: 75 mol%
[10]
  Drug degradation: 26 mol%
[11]
  Drug degradation: 72 mol%
[12]
  Drug degradation: 50 mol%
[13]
  Drug degradation: 72 mol%
[14]
  Drug degradation: 82 mol%
[15]
  Drug degradation: 35 mol%
[16]
  Drug degradation: 85 mol%
[17]
  Drug degradation: 60 mol%
[18]
  Drug degradation: 90 mol%
[19]
  Drug degradation: 51 mol%
[20]
  Drug degradation: 23 mol%
[21]
  Drug degradation: 57 mol%
[22]
  Drug degradation: 38 mol%
[23]
  Drug degradation: 86 mol%
[24]
  Drug degradation: 13 mol%
[25]
  Drug degradation: 30 mol%
[26]
  Drug degradation: 14 mol%
[27]
  Drug degradation: 14 mol%
[28]
  Drug degradation: 13 mol%

## N[C@@H](CC1=CCC=CC1)C(=O)O
[29]
  Stability: Stable
[30]
  Stability: Stable

## CC[C@H](C)[C@@H]1NC(=O)[C@H](Cc2ccc(O)cc2)NC(=O)[C@@H](N)CSSC[C@@H](C(=O)N2CCC[C@H]2C(=O)N[C@@H](CCCCN)C(=O)NCC(N)=O)NC(=O)[C@H](CC(N)=O)NC(=O)[C@H](CCC(N)=O)NC1=O (H-CYIQNCPKG-NH2; disulfide 1-6)
Gallus gallus
  Activity: 190 U/mg
Rattus norvegicus [31]
  Activity: 24 U/mg
Rattus norvegicus [32]
  Activity: 130 U/mg
[33]
  Activity: 78 U/mg

## NCCCC[C@H](NC(=O)[C@@H]1CCCN1C(=O)[C@@H]1CSSC[C@H](N)C(=O)N[C@@H](Cc2ccc(O)cc2)C(=O)N[C@@H](CO)C(=O)N[C@@H](CCC(N)=O)C(=O)N[C@@H](CC(N)=O)C(=O)N1)C(=O)NCC(N)=O (H-CYSQNCPKG-NH2; disulfide 1-6)
Gallus gallus
  Activity: <0.01 U/mg
Rattus norvegicus [31]
  Activity: 0.08 U/mg
Rattus norvegicus [32]
  Activity: <0.01 U/mg
[33]
  Activity: <0.01 U/mg

## NCCCC[C@H](NC(=O)[C@@H]1CCCN1C(=O)[C@@H]1CSSC[C@H](N)C(=O)N[C@@H](Cc2ccc(O)cc2)C(=O)N[C@@H](Cc2ccc(O)cc2)C(=O)N[C@@H](CCC(N)=O)C(=O)N[C@@H](CC(N)=O)C(=O)N1)C(=O)NCC(N)=O (H-CYYQNCPKG-NH2; disulfide 1-6)
Gallus gallus
  Activity: 0.08 U/mg
Rattus norvegicus [31]
  Activity: 0.18 U/mg
Rattus norvegicus [32]
  Activity: 0.07 U/mg
[34]
  Activity: <=0.01 U/mg
